Sequences and labels used below:
B1: tRNA (parent)
chain: GUUCCGUUGGCGUAAUGGUAACGCGUCUCCCUCCUAAGGAGAAGACUGCGGGUUCGAGUCCCGUACGGAACG

This sample holds only a part of the variants without activity.

This series covers variants of B1. Kind of series: yeast fitness relative to wild type (ratio to wild type); higher = fitter; tRNA-Arg(CCU), competitive growth, 37 C, YPD. The gist of the method: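 Changes in genotype frequencies gave Darwinian fitness relative to wild type. Frequencies were read by 100-nucleotide paired-end sequencing of gene amplicons before and after pooled Saccharomyces cerevisiae strains, carrying tRNA-Arg(CCU) gene variants at the native locus, were competed in YPD at 37°C for 24 hours in six replicates. A genotype was kept only with ≥ 100 starting reads, and estimates < 0.5 were set to 0.5.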
Take C4A G18C A43C: the yeast fitness is not above 0.5.
With C4A C30G A40U A45U G48A, the yeast fitness was not above 0.5.
In the case of C4A A21G C60U, the yeast fitness came out at 0.544.
On to U3G U16G A21G C29A U32C C33U C34A, for which the yeast fitness came to 0.788.
The same measure for U3G U7A G9A: not above 0.5.
Next, C4A C11U C30U G39C C55G: not above 0.5; C4A A15G G17A U32C C62A A69U: not above 0.5.
C4A C5A A20U C31U C49U: the yeast fitness was not above 0.5.
For the variant C4A A40U A43U A70U, the yeast fitness is not above 0.5.
Turning to C4A C24G G63A C66A, the yeast fitness was not above 0.5.
Consider C4A A14U C34G G56C, for which the yeast fitness was not above 0.5.
Turning to C4A G17C A20C A21U C27U C33G G63A G67A, the yeast fitness is not above 0.5.
For the variant C4A C27U G39C, the yeast fitness is 0.632.
For the variant C4A C24G U28A U35C C49U, the yeast fitness worked out at 0.542.
Next, C4A C24G G44C G68U: 0.562; C4A C34A: 0.817.
With C4A C34U, the yeast fitness was 0.666.
As for U3G U35C A43U U54A A57C, the yeast fitness is not above 0.5.
Turning to C4A G6A C11A C22U C29U C61A G67A, the yeast fitness is not above 0.5.
The same measure for U3G U13A U16A: 0.65.
As to C4A C5U C22U C49U, the yeast fitness is not above 0.5.
Consider C4A C33A G39A G51C, for which the yeast fitness turned out to be 0.657.
For the variant C4A C33U A65C, the yeast fitness was not above 0.5.
Consider C4A A20C G50C A65C, for which the yeast fitness is not above 0.5.
In the case of C4A C46G, the yeast fitness was 0.847.
Regarding C4A G18A C27U U28G C33G A36G, the yeast fitness is not above 0.5.
As for C4A C49A, the yeast fitness worked out at 0.684.
Turning to C4A A15C U28C C34G, the yeast fitness was not above 0.5.
Next, C4A G10C U26A U64A: not above 0.5; C4A C31A C33G U47A A65C: 0.627.
On to C4A G17C C22U, for which the yeast fitness is not above 0.5.
C4A A36G: the yeast fitness is 0.87.
Turning to C4A G23C A40C C55A, the yeast fitness was 0.63.
Next, C4A C29U C55U G63A: not above 0.5; U3G U47G C60G: 0.503; C4A C33U A37G: not above 0.5.
The same measure for U3G U8A C31A C49A: not above 0.5; for C4A A20G C34G C66U: not above 0.5.
Next, C4A G18C C29A C31A: 0.562.
With C4A A40C C49G C60G, the yeast fitness was not above 0.5.
For the variant C4A C11A U13C, the yeast fitness came out at 0.605.
Next, C4A C49U C55A C66U: 0.545; C4A C11U C29G U32A G52A: 0.596.
With C4A G9C C30A G39A G58A, the yeast fitness is not above 0.5.
Regarding C4A G23C C31U A36C A43C G50C A70U, the yeast fitness is not above 0.5.
For C4A C11U C22A G23C A40G, the yeast fitness was not above 0.5.
For C4A G12A A45U, the yeast fitness was 0.546.
C4A G17A G18A G25A C55A: the yeast fitness is not above 0.5.
C4A C11G U19G: the yeast fitness was not above 0.5.
C4A A20U G23A C66U: the yeast fitness is not above 0.5.
The same measure for C4A A14U A20C U28G A70U: not above 0.5; for U3G U16C G48U: 0.633; for C4A C5A C34A C46U A65C: not above 0.5.
Regarding C4A A37U G50C, the yeast fitness was not above 0.5.
C4A C5U U8C U64A: the yeast fitness was not above 0.5.
With C4A C5U C24G, the yeast fitness was not above 0.5.
With C4A G9C C11G A45C, the yeast fitness is 0.508.
Consider C4A C5U A57U U59C, for which the yeast fitness was not above 0.5.
In the case of U3G U16A A45U A70G, the yeast fitness was not above 0.5.
On to C4A C11U A37C, for which the yeast fitness turned out to be 0.537.
With C4A C34G C46G G56A, the yeast fitness is not above 0.5.
As to C4A G17A G41A A69U, the yeast fitness is not above 0.5.
The same measure for C4A G6A U28G A37G: 0.738.
Next, C4A C31A C33U: not above 0.5.
Take C4A G18C C31U A57G U64C: the yeast fitness was not above 0.5.
C4A C5A C11U A20U A69C: the yeast fitness was not above 0.5.
Take C4A A20U C34G C55G C60A: the yeast fitness is not above 0.5.
Next, C4A C5G C30A: not above 0.5.
On to C4A C11U, for which the yeast fitness amounted to 0.781.
Take C4A C22G C33U A40U U59A: the yeast fitness is not above 0.5.
For the variant U3G U28G, the yeast fitness was 0.661.
As for C4A C24U G58A C62U, the yeast fitness worked out at 0.587.
The same measure for C4A C27U C61U: 0.62; for C4A A21G G51A A69G: not above 0.5.
For C4A C49U A65U, the yeast fitness was not above 0.5.
In the case of C4A A15C C55U, the yeast fitness was determined as 0.58.
Turning to C4A C29U C30G C49U, the yeast fitness is not above 0.5.
Regarding C4A C30G U59A, the yeast fitness worked out at 0.528.
As for C4A C31U A37G G48A U54A C55G A65U, the yeast fitness was not above 0.5.
Consider C4A A45C U47A, for which the yeast fitness is 0.708.
Regarding C4A G17A C27G C55U, the yeast fitness worked out at 0.62.
In the case of C4A A36C C49U A57G, the yeast fitness was not above 0.5.
Consider C4A C61G, for which the yeast fitness was 0.71.
The same measure for C4A C61U: 0.911.
Consider C4A A20U G44C C60A, for which the yeast fitness was not above 0.5.
Next, C4A C24A A42G: 0.603; C4A C27U C60G: not above 0.5; C4A G18A G25C: 0.515.
On to C4A C60G, for which the yeast fitness turned out to be 0.61.
On to C4A C60A, for which the yeast fitness was found to be 0.676.
Take C4A C22A C33A G39C: the yeast fitness is not above 0.5.
C4A G10A G23A: the yeast fitness was not above 0.5.
With C4A C33A A40U, the yeast fitness amounted to 0.522.
As for C4A G9C C30A G39A, the yeast fitness came out at 0.51.
Regarding C4A C27G C29G G68U, the yeast fitness is not above 0.5.
With C4A C5U C11G C30A, the yeast fitness was not above 0.5.
As for C4A A20G G44C A45G C61U, the yeast fitness is not above 0.5.
The same measure for C4A C30U A40G: 0.542; for C4A C5A C30A C31U C33A A45U: not above 0.5.
Next, U3G G67A: 0.846; C4A A45C U47A A70G: not above 0.5.
Turning to C4A A15G C33G C60A, the yeast fitness is not above 0.5.
Next, C4A C11G G51C: not above 0.5; U3G U16C C29G: not above 0.5.
The same measure for C4A A21G C33U G51C: not above 0.5.
For C4A C31G A40U, the yeast fitness turned out to be 0.62.
In the case of C4A C31G A40C, the yeast fitness is not above 0.5.
The same measure for C4A G25A: 1.03.
As for C4A G12C A21C C22G C55A C60U C62G A69C, the yeast fitness is not above 0.5.
For the variant C4A A14G G63A, the yeast fitness was not above 0.5.
The same measure for C4A C5A G41C G56A C62U A65C: not above 0.5; for U3G U53G: 0.587.
Take C4A C5U C24G A45U: the yeast fitness came out at 0.649.
Next, C4A A45U C62U G68A: 0.562.
Take C4A C33A C60A U64C: the yeast fitness is not above 0.5.
Turning to C4A A15C C27G C62G, the yeast fitness was not above 0.5.
Next, C4A G9A A45G: not above 0.5; C4A G6A G25A C29G A57G: not above 0.5; C4A C33G A57G: 0.576.
In the case of C4A C29G C33G A43U, the yeast fitness was not above 0.5.
Take C4A C61U A69C: the yeast fitness was 0.578.
Next, C4A G6A U16C G38A G58C C66U: not above 0.5.
Consider C4A A14U C31U A40U G41C A45C A69C, for which the yeast fitness was found to be 0.599.
Take C4A A21C G39C C49G: the yeast fitness was 0.511.
Turning to C4A G23A C29U C34G G38C U54A A57C, the yeast fitness was found to be 0.602.
Regarding C4A G9C A14G C30A G39A, the yeast fitness is not above 0.5.
Consider C4A C31G G39A G51C, for which the yeast fitness was not above 0.5.
As to C4A C34G C61A, the yeast fitness is not above 0.5.
For the variant U3G U13C C33A A42U C49U C55A, the yeast fitness was not above 0.5.
Turning to C4A A20U C29G C49G G63C, the yeast fitness is not above 0.5.
For C4A C11A U47G, the yeast fitness is not above 0.5.
On to C4A A43U C62U, for which the yeast fitness turned out to be 0.791.
C4A G17C G23C: the yeast fitness was not above 0.5.
Next, U3G U7A G9A A69U: not above 0.5.
Next, C4A A21U G52A: not above 0.5; C4A G12A: 0.666; C4A C31G: 0.758.
As to C4A A14C C60G C66U G68A, the yeast fitness is 0.561.
Regarding C4A C5U G17A, the yeast fitness is not above 0.5.
Take U3G U8C A70C: the yeast fitness worked out at 0.59.
As for C4A C29G A40U, the yeast fitness is not above 0.5.
Regarding C4A G10C C11U C27U A45U U59C C60G, the yeast fitness was not above 0.5.
Consider C4A C30G A45C C61G, for which the yeast fitness is not above 0.5.
With C4A C5G A20C A40U A65C, the yeast fitness is not above 0.5.
Regarding C4A C5U G58C U64A, the yeast fitness is 0.572.
For the variant C4A C46G C62U, the yeast fitness was 0.609.
The same measure for C4A C34G G39C: not above 0.5; for C4A C27A G38A: 0.513; for C4A A14C G41A G48C C55A A65C: 0.556.
Take C4A G18A A20C U26G C27U C49U A69C: the yeast fitness is not above 0.5.
As to U3G U8A G18C, the yeast fitness was 0.63.
C4A A70C: the yeast fitness is 0.993.
The same measure for C4A G17C G23C A45C C66U: not above 0.5.
For the variant C4A G23A U53C A57C, the yeast fitness was not above 0.5.
Next, C4A A14G A20U C49A: 0.87; C4A A20U C30U: not above 0.5.
Take C4A A65G A69U: the yeast fitness is 0.617.
On to C4A A20G U28G G68C A70C, for which the yeast fitness is not above 0.5.
For the variant C4A G10C A69C, the yeast fitness was not above 0.5.
The same measure for C4A A43U: 0.841.
Take C4A G12C U19C C24G A43U C61U: the yeast fitness turned out to be 0.532.
For C4A G10A, the yeast fitness was found to be 0.819.
Turning to C4A C30U A57G A65U, the yeast fitness is not above 0.5.
The same measure for C4A C5G C27U U53A A69U: not above 0.5; for C4A A21C A70C: not above 0.5; for C4A G23A A40C U53C: not above 0.5.
Take C4A A21C C22U: the yeast fitness was determined as 0.651.

(Values after the RNAGym collection of RNA variant scans (doi:10.1126/science.aae0568).)
